In assay [1] the target is Protein kinase C iota type (Homo sapiens) (UniProt P41743). Nature of the assay: Inhibition of PRKCI (unknown origin) at 1 uM by Ambit Kinomescan binding assay relative to control; values are per cent of control.
For assay [2], the system named is Epidermal growth factor receptor (Homo sapiens), P00533 [UNDEFINED MUTATION]. Nature of the assay: Inhibition of EGFR L747/T751del mutant (unknown origin) at 1 uM by Ambit Kinomescan binding assay relative to control.
Assay [3] concerns the target Wee1-like protein kinase (Homo sapiens) (UniProt P30291). Kind of assay: Inhibition of Wee1 Lys2 labeling site in human A-375 cells at 5 uM by KiNativ Profiling analysis relative to control. Type of assay: cell-based.
For assay [4], the target named is Serine/threonine-protein kinase WNK4 (Homo sapiens) (UniProt Q96J92). Nature of the assay: Inhibition of Wnk4 Lys2 labeling site in human A-375 cells at 0.5 uM by KiNativ Profiling analysis relative to control. Format: cell-based.
Sequence of Serine/threonine-protein kinase WNK4 (Homo sapiens) (Q96J92 whole entry): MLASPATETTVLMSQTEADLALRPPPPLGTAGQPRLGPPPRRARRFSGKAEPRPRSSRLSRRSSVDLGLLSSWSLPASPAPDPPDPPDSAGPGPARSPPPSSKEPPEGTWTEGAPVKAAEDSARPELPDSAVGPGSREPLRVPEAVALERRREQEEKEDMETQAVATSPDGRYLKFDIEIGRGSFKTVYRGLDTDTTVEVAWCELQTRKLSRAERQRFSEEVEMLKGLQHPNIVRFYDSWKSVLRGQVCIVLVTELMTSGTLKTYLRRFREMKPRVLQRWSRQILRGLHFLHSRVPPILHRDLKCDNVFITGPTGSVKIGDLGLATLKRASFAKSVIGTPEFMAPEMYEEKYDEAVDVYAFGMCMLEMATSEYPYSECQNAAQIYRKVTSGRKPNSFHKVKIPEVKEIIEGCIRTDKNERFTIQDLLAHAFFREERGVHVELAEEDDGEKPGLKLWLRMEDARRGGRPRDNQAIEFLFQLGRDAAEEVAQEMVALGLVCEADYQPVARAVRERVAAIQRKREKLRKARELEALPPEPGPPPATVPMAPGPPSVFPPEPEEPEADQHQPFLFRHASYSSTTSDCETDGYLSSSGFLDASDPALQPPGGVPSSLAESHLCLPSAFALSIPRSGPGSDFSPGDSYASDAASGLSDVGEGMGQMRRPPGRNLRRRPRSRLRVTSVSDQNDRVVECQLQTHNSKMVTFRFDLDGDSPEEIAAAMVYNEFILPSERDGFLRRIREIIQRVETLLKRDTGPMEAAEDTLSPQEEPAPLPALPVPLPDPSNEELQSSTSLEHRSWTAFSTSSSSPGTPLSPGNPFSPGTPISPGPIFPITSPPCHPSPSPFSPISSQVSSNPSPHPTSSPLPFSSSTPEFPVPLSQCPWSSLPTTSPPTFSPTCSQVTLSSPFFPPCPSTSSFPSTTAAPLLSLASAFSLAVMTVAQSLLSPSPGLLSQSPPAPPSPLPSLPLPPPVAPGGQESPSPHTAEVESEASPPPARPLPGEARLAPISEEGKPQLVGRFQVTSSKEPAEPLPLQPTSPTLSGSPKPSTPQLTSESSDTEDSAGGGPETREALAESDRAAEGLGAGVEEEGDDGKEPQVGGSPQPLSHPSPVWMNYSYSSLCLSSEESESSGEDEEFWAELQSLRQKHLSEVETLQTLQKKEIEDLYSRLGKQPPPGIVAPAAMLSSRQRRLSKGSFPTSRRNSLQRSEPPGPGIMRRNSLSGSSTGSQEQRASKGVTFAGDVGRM
Assay [5] can be described thus: Inhibition of MLK1/4 K2 labeling site in human Huh-7 cells at 1 uM by KiNativ Profiling analysis relative to control. The following applies: condition cancer.
The subject of assay [6] is 293-IL-1R. Kind of assay: Inhibition of IL-1alpha induced p105 phosphorylation level in human 293-IL-1R cells preincubated for 1 hr followed by IL-1 alpha stimulation and measured after 30 mins by Western blot analysis. Type of assay: functional, cell-based. The following applies: dose 0.01-10 µM. For orientation: Immunoblotting shows a protein as a band on a membrane.

Assay [7] concerns the target Serine/threonine-protein kinase 16 (Homo sapiens) (UniProt O75716). Nature of the assay: Inhibition of MPSK1 K2 labeling site in human Huh-7 cells at 1 uM by KiNativ Profiling analysis relative to control. Format: cell-based.
Assay [8] has as its target Mitogen-activated protein kinase kinase kinase kinase 4 (Homo sapiens, UniProt O95819). Kind of assay: Inhibition of ZC1/HGK K1 labeling site harbouring TGQLAAIKVMDVTEDEEEEIKLEINMLK in human Huh-7 cells at 1 uM by KiNativ Profiling analysis relative to control. Format: cell-based.
The target of assay [9] is Mitogen-activated protein kinase 8 (Homo sapiens, UniProt P45983). Nature of the assay: Inhibition of JNK1 (unknown origin) at 10 uM by Ambit Kinomescan binding assay relative to control.
Assay [10] deals with Tyrosine-protein kinase receptor UFO (Homo sapiens) (UniProt P30530). Nature of the assay: Inhibition of AXL ACT labeling site in human A-375 cells at 0.5 uM by KiNativ Profiling analysis relative to control. Type of assay: cell-based. The gist of the method: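 Live A375 melanoma cells were treated with compound at 5 or 0.5 μM, then lysed. Lysates were labeled with a lysine-reactive ATP or ADP-biotin probe. Read-out was the compound's protection of kinase labeling sites from probe labeling (KiNativ).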
Sequence of Tyrosine-protein kinase receptor UFO (Homo sapiens) (P30530 whole entry): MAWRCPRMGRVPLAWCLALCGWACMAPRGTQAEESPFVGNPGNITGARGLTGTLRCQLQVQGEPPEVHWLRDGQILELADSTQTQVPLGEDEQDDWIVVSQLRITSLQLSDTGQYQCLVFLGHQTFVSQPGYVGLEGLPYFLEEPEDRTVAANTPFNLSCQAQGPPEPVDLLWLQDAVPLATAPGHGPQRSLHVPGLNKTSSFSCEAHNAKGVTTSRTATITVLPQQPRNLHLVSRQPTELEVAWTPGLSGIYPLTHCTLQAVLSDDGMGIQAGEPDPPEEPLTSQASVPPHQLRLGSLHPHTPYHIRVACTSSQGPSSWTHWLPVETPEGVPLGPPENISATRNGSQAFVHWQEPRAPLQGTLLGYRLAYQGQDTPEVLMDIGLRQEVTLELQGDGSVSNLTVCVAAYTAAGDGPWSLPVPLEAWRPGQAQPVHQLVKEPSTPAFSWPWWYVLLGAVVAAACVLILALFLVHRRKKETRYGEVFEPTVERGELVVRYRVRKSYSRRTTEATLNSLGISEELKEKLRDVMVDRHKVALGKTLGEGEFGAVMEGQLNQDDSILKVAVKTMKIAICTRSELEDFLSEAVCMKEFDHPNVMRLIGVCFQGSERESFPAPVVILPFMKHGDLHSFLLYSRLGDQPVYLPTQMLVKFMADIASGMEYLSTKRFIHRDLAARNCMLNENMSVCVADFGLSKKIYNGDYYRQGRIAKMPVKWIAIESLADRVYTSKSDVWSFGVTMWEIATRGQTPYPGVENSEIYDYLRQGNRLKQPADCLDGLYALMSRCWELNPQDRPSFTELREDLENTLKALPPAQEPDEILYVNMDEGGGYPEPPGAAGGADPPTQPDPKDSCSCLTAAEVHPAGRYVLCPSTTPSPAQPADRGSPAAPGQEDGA

The target in assay [11] is T1, Dual specificity mitogen-activated protein kinase kinase 6 (Homo sapiens) (UniProt P52564).
T1 sequence (whole entry): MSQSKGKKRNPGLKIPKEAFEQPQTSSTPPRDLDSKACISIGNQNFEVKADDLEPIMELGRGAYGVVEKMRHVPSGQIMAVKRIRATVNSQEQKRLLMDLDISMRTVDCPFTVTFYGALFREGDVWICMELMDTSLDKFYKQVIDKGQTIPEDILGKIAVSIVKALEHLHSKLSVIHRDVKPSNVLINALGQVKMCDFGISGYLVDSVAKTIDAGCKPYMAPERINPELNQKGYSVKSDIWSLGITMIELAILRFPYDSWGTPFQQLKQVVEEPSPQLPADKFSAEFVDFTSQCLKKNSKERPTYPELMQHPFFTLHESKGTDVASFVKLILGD
Kind of assay: Inhibition of MEK6 (unknown origin) at 10 uM by Ambit Kinomescan binding assay.

In assay [12] the target is Dual specificity mitogen-activated protein kinase kinase 2 (Homo sapiens) (UniProt P36507). Kind of assay: Inhibition of MEK2 (unknown origin) at 10 uM by Ambit Kinomescan binding assay.
Assay [13] addresses T2, Serine/threonine-protein kinase Nek1 (Homo sapiens) (UniProt Q96PY6).
T2 sequence (whole entry): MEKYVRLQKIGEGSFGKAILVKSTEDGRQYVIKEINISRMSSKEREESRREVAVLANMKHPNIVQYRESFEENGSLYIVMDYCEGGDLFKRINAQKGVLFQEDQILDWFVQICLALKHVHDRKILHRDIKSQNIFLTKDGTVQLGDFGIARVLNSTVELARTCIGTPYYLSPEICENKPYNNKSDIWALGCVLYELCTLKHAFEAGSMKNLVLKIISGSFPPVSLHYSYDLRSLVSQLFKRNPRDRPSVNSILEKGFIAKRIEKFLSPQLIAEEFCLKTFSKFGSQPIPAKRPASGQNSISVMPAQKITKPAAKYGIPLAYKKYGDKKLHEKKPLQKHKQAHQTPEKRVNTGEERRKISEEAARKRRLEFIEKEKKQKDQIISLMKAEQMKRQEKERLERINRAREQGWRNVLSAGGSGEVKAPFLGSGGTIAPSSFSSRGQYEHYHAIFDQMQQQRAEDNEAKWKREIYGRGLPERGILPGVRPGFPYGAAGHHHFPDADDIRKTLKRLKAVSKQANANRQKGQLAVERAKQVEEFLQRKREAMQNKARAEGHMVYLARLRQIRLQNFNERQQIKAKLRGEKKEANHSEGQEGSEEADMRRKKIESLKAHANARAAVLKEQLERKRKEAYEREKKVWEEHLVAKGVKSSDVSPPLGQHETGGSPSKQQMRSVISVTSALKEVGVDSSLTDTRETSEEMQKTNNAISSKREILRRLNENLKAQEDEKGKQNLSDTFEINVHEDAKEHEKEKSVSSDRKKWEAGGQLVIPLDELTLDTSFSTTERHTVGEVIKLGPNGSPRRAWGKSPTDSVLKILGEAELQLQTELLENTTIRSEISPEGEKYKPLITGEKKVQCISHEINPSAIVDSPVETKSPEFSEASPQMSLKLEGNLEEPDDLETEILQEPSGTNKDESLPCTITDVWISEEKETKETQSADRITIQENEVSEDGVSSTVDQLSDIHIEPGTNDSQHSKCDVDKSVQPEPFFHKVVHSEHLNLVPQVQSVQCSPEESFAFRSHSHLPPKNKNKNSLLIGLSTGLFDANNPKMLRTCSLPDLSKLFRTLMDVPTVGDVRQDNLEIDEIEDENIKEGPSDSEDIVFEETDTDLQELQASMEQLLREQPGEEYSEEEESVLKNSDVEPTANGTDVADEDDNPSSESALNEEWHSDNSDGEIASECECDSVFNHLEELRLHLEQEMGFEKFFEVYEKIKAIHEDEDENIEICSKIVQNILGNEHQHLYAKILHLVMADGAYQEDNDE
Nature of the assay: Inhibition of NEK1 Lys2 labeling site in human Huh-7 cell lysate at 1 uM by KiNativ Profiling analysis relative to control. Format: subcellular.

Assay [14] has as its target Mitogen-activated protein kinase kinase kinase 1 (Homo sapiens) (UniProt Q13233). Kind of assay: Inhibition of MAP3K1 Lys2 labeling site in human Huh-7 cells at 1 uM by KiNativ Profiling analysis relative to control. Format: cell-based.
Assay [15] has as its target Cyclin-dependent kinase 11B (Homo sapiens) (UniProt P21127). Kind of assay: Inhibition of PITSLRE Lys2 labeling site in human Huh-7 cells at 1 uM by KiNativ Profiling analysis relative to control. Format: cell-based.

The source made the active and inactive calls. No cut-off for these calls is given here.

Sequence of Mitogen-activated protein kinase kinase kinase 1 (Homo sapiens) (Q13233 whole entry): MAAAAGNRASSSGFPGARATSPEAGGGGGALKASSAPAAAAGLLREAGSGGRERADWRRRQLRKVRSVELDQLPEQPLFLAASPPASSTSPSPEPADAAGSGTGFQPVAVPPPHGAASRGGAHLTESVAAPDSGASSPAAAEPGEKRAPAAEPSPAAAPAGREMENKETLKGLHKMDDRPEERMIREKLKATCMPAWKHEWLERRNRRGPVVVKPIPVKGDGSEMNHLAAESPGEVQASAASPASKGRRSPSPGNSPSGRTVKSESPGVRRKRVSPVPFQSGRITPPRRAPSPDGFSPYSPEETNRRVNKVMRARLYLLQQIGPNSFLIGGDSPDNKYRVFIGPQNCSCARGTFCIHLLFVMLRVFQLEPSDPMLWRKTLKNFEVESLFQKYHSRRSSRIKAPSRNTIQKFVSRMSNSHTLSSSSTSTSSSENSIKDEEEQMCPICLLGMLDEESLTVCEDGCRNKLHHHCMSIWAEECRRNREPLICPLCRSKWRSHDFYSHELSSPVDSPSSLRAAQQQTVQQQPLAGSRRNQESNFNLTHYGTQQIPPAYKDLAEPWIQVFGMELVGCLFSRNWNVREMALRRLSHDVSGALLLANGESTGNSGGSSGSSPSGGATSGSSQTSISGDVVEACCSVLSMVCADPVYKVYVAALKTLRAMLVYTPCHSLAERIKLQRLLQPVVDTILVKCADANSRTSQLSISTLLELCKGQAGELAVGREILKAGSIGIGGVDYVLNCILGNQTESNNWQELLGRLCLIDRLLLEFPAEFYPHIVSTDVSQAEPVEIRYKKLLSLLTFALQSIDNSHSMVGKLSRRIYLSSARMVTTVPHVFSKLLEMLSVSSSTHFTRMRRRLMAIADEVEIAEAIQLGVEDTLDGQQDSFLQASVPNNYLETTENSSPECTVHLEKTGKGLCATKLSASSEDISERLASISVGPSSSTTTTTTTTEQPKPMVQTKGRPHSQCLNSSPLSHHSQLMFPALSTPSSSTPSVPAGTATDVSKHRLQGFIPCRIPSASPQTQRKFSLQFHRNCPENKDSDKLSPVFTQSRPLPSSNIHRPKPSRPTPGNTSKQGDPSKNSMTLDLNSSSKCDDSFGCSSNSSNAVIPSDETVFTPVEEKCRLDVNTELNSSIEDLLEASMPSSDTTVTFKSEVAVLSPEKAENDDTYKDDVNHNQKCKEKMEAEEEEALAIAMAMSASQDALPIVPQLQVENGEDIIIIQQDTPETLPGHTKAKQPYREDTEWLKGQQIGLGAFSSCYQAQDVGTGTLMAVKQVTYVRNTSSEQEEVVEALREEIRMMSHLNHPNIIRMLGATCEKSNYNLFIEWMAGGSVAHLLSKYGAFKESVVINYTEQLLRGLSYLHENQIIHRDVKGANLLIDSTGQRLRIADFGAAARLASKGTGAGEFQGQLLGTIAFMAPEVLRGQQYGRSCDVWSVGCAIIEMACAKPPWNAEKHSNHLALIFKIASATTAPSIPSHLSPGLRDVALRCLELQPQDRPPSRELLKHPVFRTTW
Sequence of Cyclin-dependent kinase 11B (Homo sapiens) (P21127 whole entry): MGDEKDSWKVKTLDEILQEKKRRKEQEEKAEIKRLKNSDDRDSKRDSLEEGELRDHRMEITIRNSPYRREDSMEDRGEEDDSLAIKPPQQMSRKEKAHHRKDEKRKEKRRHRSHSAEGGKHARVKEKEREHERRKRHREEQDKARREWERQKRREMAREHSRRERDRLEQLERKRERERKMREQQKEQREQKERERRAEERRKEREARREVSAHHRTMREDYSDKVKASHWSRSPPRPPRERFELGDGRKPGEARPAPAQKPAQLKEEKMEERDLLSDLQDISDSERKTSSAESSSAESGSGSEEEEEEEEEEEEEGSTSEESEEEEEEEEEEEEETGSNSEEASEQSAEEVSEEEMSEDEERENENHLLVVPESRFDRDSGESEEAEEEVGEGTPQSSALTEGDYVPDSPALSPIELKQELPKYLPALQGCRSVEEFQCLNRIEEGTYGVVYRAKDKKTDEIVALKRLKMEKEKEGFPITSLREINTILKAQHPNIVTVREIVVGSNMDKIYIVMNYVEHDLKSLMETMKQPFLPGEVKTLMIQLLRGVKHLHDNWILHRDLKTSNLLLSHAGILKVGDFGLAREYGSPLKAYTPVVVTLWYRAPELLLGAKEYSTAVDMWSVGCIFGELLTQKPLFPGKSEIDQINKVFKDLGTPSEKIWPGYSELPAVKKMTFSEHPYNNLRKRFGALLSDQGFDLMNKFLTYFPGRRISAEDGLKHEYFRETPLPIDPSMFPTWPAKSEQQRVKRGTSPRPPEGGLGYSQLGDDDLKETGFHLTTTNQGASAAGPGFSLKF
Sequence of Protein kinase C iota type (Homo sapiens) (P41743 whole entry): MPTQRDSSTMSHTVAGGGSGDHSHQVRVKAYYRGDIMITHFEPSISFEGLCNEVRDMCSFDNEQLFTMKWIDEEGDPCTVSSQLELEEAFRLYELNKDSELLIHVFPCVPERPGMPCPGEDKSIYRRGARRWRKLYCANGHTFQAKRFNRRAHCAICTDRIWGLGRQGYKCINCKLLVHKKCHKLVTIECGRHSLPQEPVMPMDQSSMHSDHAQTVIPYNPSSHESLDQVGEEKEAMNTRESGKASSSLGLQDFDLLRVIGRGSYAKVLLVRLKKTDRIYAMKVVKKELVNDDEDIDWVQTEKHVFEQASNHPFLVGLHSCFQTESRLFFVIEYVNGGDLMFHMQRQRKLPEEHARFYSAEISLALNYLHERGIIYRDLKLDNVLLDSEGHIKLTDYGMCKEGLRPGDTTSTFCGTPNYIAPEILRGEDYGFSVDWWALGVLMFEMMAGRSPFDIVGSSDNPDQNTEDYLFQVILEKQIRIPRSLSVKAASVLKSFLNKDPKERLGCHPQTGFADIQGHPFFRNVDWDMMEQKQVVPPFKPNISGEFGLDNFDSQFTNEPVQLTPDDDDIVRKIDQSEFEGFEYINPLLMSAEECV

For the molecule `CCN1CCN(Cc2ccc(NC(=O)c3ccc(C)c(/C=C/c4cnc5[nH]ccc5c4OC)c3)cc2C(F)(F)F)CC1`, the residual activity (in general, the activity still measured, relative to the control) in [1] stood at 100%. The results for the inhibition in [2] and in assay [3] were 1.6% and -0.1%, respectively.

`CCN1CCN(Cc2ccc(NC(=O)c3ccc(C)c(Oc4ccnc5[nH]ccc45)c3)cc2C(F)(F)F)CC1`: the inhibition – broadly, the relative decrease from the control value, in per cent – in assay [4] is 7.9%; in [6], “Dose-Dependent Effect”; in assay [7], 6.7%; in [8] it was 7.6%; in assay [9], 0%; in [10] it was 2.3%. The inhibition at 1 µM in assay [5] was 1.5%. Besides, the inhibition entry in assay [11] and in [12] was “inactive” each time.

For `CNc1cc(Oc2cc(C(=O)Nc3cc(N4CCN(C)CC4)cc(C(F)(F)F)c3)ccc2C)ncn1`, the inhibition in assay [13] is -1.1%; in [14] it was 27%; in assay [15], 15.6%.

For the origin of these results see ChEMBL document CHEMBL5696442, “Discovery of type II inhibitors of TGFβ-activated kinase 1 (TAK1) and mitogen-activated protein kinase kinase kinase kinase 2 (MAP4K2)” (J Med Chem, 2015).
